From ChEMBL document CHEMBL1629657, “In vitro antimicrobial activity of a new cephalosporin, ceftaroline, and determination of quality control ranges for MIC testing” (2009)

How the values were obtained:
Assay type in all cases: functional
Staphylococcus aureus [1] = assay: Antimicrobial activity against methicillin-resistant Staphylococcus aureus by broth microdilution method
Procedure, shortened: (§1)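 Isolates of the stated resistance phenotype were tested by CLSI broth microdilution in unsupplemented cation-adjusted Mueller-Hinton broth. Ceftaroline was compared with ceftriaxone, levofloxacin and imipenem. Activity was expressed as MICs (MIC90 in μg/ml).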

Enterococcus faecalis [2] = assay: Antimicrobial activity against vancomycin-susceptible Enterococcus faecalis by broth microdilution method
Procedure, shortened: (§2)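 Clinical isolates were tested by CLSI broth microdilution in unsupplemented cation-adjusted Mueller-Hinton broth. The read-out was the MIC, reported as MIC90 (μg/ml) per species or phenotypic group. Ceftriaxone, levofloxacin and imipenem were run in parallel as comparators.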

Staphylococcus aureus [3] = assay: Antimicrobial activity against vancomycin-intermediate Staphylococcus aureus by broth microdilution method; procedure, shortened: as §2
Streptococcus viridans = assay: Antimicrobial activity against Streptococcus viridans group clinical isolate by broth microdilution method
Procedure, shortened: (§3)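 Streptococcal isolates were tested by CLSI broth microdilution in cation-adjusted Mueller-Hinton broth supplemented with 3% lysed horse blood. The read-out was the MIC, with MIC90 (μg/ml) reported per group. Ceftriaxone, levofloxacin and imipenem served as comparators.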

Pseudomonas aeruginosa [4] = assay: Antimicrobial activity against multidrug resistant Pseudomonas aeruginosa by broth microdilution method; procedure, shortened: as §1
Staphylococcus aureus [5] = assay: Antimicrobial activity against vancomycin-resistant Staphylococcus aureus by broth microdilution method; procedure, shortened: as §1
Moraxella catarrhalis = assay: Antimicrobial activity against Moraxella catarrhalis by broth microdilution method; procedure, shortened: as §2
Enterococcus faecium [6] = assay: Antimicrobial activity against vancomycin-susceptible Enterococcus faecium by broth microdilution method; procedure, shortened: as §2
Listeria monocytogenes = assay: Antimicrobial activity against Listeria monocytogenes by broth microdilution method; procedure, shortened: as §2
Staphylococcus [7] = assay: Antimicrobial activity against methicillin-susceptible coagulase-negative Staphylococcus by broth microdilution method; procedure, shortened: as §2
Klebsiella aerogenes = assay: Antimicrobial activity against ESBL-negative Enterobacter aerogenes by broth microdilution method; procedure, shortened: as §2
Klebsiella pneumoniae [8] = assay: Antimicrobial activity against ESBL-negative Klebsiella pneumoniae by broth microdilution method; procedure, shortened: as §2
Streptococcus pneumoniae [9] = assay: Antimicrobial activity against levofloxacin-resistant Streptococcus pneumoniae by broth microdilution method
Procedure, shortened: (§4)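 CLSI broth microdilution in cation-adjusted Mueller-Hinton broth with 3% lysed horse blood, against streptococcal clinical isolates of the stated phenotype. Ceftaroline was compared with ceftriaxone, levofloxacin and imipenem. Activity was expressed as MICs (MIC90 in μg/ml).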

Streptococcus agalactiae = assay: Antimicrobial activity against Streptococcus agalactiae by broth microdilution method; procedure, shortened: as §3
Enterococcus faecium [10] = assay: Antimicrobial activity against Enterococcus faecium by broth microdilution method; procedure, shortened: as §2
Streptococcus pneumoniae [11] = assay: Antimicrobial activity against penicillin-resistant Streptococcus pneumoniae by broth microdilution method; procedure, shortened: as §4
Proteus mirabilis = assay: Antimicrobial activity against Proteus mirabilis by broth microdilution method; procedure, shortened: as §2
Providencia rettgeri = assay: Antimicrobial activity against Proteus rettgeri by broth microdilution method; procedure, shortened: as §2
Providencia stuartii = assay: Antimicrobial activity against Proteus stuartii by broth microdilution method; procedure, shortened: as §2
Staphylococcus [12] = assay: Antimicrobial activity against methicillin-resistant coagulase-negative Staphylococcus by broth microdilution method; procedure, shortened: as §1
Streptococcus pneumoniae [13] = assay: Antimicrobial activity against penicillin-intermediate Streptococcus pneumoniae by broth microdilution method; procedure, shortened: as §4
Haemophilus influenzae [14] = assay: Antimicrobial activity against beta-lactamase-positive Haemophilus influenzae by broth microdilution method
Procedure, shortened: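 H. influenzae isolates were tested by CLSI broth microdilution using Haemophilus test medium. The MIC was read and MIC90 (μg/ml) reported for the group. Ceftriaxone, levofloxacin and imipenem served as comparators.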

Escherichia coli [15] = assay: Antimicrobial activity against ESBL-positive Escherichia coli by broth microdilution method; procedure, shortened: as §2
Klebsiella pneumoniae [16] = assay: Antimicrobial activity against ESBL-positive Klebsiella pneumoniae by broth microdilution method; procedure, shortened: as §2
Streptococcus pyogenes [17] = assay: Antimicrobial activity against macrolide-resistant Streptococcus pyogenes by broth microdilution method; procedure, shortened: as §4
Haemophilus influenzae [18] = assay: Antimicrobial activity against beta-lactamase-negative ampicillin resistant Haemophilus influenzae by broth microdilution method
Procedure, shortened: (§5)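 CLSI broth microdilution in Haemophilus test medium (cation-adjusted Mueller-Hinton base) against clinical H. influenzae isolates of the stated phenotype. Ceftaroline was compared with ceftriaxone, levofloxacin and imipenem. Activity was expressed as MICs (MIC90 in μg/ml).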

Haemophilus influenzae [19] = assay: Antimicrobial activity against beta-lactamase-negative Haemophilus influenzae by broth microdilution method; procedure, shortened: as §5
Enterobacter cloacae = assay: Antimicrobial activity against ESBL-negative Enterobacter cloacae by broth microdilution method; procedure, shortened: as §2
Corynebacterium jeikeium = assay: Antimicrobial activity against Corynebacterium jeikeium by broth microdilution method; procedure, shortened: as §2
Staphylococcus aureus [20] = assay: Antimicrobial activity against methicillin-susceptible Staphylococcus aureus by broth microdilution method; procedure, shortened: as §2
Burkholderia cepacia = assay: Antimicrobial activity against Burkholderia cepacia by broth microdilution method; procedure, shortened: as §2
Streptococcus pyogenes [21] = assay: Antimicrobial activity against macrolide-susceptible Streptococcus pyogenes by broth microdilution method; procedure, shortened: as §4
Pseudomonas aeruginosa [22] = assay: Antimicrobial activity against Pseudomonas aeruginosa by broth microdilution method; procedure, shortened: as §2
Serratia marcescens = assay: Antimicrobial activity against Serratia marcescens by broth microdilution method; procedure, shortened: as §2
Streptococcus pneumoniae [23] = assay: Antimicrobial activity against penicillin-susceptible Streptococcus pneumoniae by broth microdilution method; procedure, shortened: as §3
Salmonella sp. = assay: Antimicrobial activity against Salmonella spp. by broth microdilution method; procedure, shortened: as §2
Escherichia coli [24] = assay: Antimicrobial activity against ESBL-negative Escherichia coli by broth microdilution method; procedure, shortened: as §2
Enterococcus faecalis [25] = assay: Antimicrobial activity against Enterococcus faecalis by broth microdilution method; procedure, shortened: as §2
Morganella morganii = assay: Antimicrobial activity against Morganella morganii by broth microdilution method; procedure, shortened: as §2
Proteus vulgaris = assay: Antimicrobial activity against Proteus vulgaris by broth microdilution method; procedure, shortened: as §2
Shigella sp. = assay: Antimicrobial activity against Shigella spp. by broth microdilution method; procedure, shortened: as §2
[26] = tested on: Stenotrophomonas maltophilia; assay: Antimicrobial activity against Stenotrophomonas maltophilia by broth microdilution method; procedure, shortened: as §2

C[C@H]1COc2c(N3CCN(C)CC3)c(F)cc3c(=O)c(C(=O)O)cn1c23.C[C@H]1COc2c(N3CCN(C)CC3)c(F)cc3c(=O)c(C(=O)O)cn1c23.O [LEVOFLOXACIN]
32 µg/mL: MIC90 (Staphylococcus aureus [3]) | MIC50 (Pseudomonas aeruginosa [4]) | MIC90 (Escherichia coli [15]) | MIC90 (Burkholderia cepacia) | MIC90 (Enterococcus faecalis [25])
> 32 µg/mL: MIC90 (Staphylococcus aureus [1]) | MIC90 (Enterococcus faecalis [2]) | MIC90 (Enterococcus faecium [6]) | MIC90 (Streptococcus pneumoniae [9]) | MIC50 (Enterococcus faecium [10]) | MIC90 (Enterococcus faecium [10]) | MIC90 (Providencia rettgeri) | MIC90 (Providencia stuartii) | MIC90 (Staphylococcus [12]) | MIC50 (Corynebacterium jeikeium) | MIC90 (Corynebacterium jeikeium) | MIC90 (Pseudomonas aeruginosa [22])
0.5 µg/mL: MIC90 (Klebsiella aerogenes) | MIC90 (Klebsiella pneumoniae [8]) | MIC50 (Klebsiella pneumoniae [16]) | MIC (Streptococcus pyogenes [17]) | MIC50 (Streptococcus pyogenes [17]) | MIC90 (Streptococcus pyogenes [17]) | MIC50 (Streptococcus pyogenes [21])
8 µg/mL: MIC50 (Staphylococcus aureus [1]) | MIC50 (Staphylococcus [12]) | MIC90 (Klebsiella pneumoniae [16]) | MIC90 (Staphylococcus aureus [20]) | MIC90 (Morganella morganii)
0.25 µg/mL: MIC50 (Staphylococcus [7]) | MIC90 (Proteus mirabilis) | MIC50 (Escherichia coli [15]) | MIC50 (Staphylococcus aureus [20]) | MIC90 (Serratia marcescens) | MIC90 (Escherichia coli [24])
2 µg/mL: MIC90 (Streptococcus viridans) | MIC50 (Enterococcus faecium [6]) | MIC90 (Streptococcus pyogenes [21]) | MIC50 (Pseudomonas aeruginosa [22]) | MIC90 (Streptococcus pneumoniae [23])
1 µg/mL: MIC (Enterococcus faecalis [2]) | MIC50 (Enterococcus faecalis [2]) | MIC50 (Streptococcus viridans) | MIC (Listeria monocytogenes) | MIC50 (Listeria monocytogenes) | MIC90 (Listeria monocytogenes) | MIC50 (Streptococcus agalactiae) | MIC90 (Streptococcus agalactiae) | MIC50 (Streptococcus pneumoniae [11]) | MIC90 (Streptococcus pneumoniae [11]) | MIC50 (Streptococcus pneumoniae [13]) | MIC90 (Streptococcus pneumoniae [13]) | MIC50 (Burkholderia cepacia) | MIC50 (Streptococcus pneumoniae [23]) | MIC50 (Enterococcus faecalis [25]) | MIC50 [26]
0.03 µg/mL: MIC50 (Moraxella catarrhalis) | MIC90 (Moraxella catarrhalis) | MIC (Proteus mirabilis) | MIC50 (Proteus mirabilis) | MIC50 (Haemophilus influenzae [14]) | MIC90 (Haemophilus influenzae [14]) | MIC50 (Haemophilus influenzae [18]) | MIC50 (Haemophilus influenzae [19]) | MIC90 (Haemophilus influenzae [19]) | MIC50 (Enterobacter cloacae) | MIC (Salmonella sp.) | MIC50 (Salmonella sp.) | MIC50 (Escherichia coli [24]) | MIC50 (Proteus vulgaris) | MIC50 (Shigella sp.)
16 µg/mL: MIC50 (Staphylococcus aureus [3]) | MIC (Staphylococcus aureus [5]) | MIC90 (Staphylococcus [7]) | MIC50 (Streptococcus pneumoniae [9]) | MIC90 [26]
0.06 µg/mL: MIC50 (Klebsiella aerogenes) | MIC50 (Klebsiella pneumoniae [8]) | MIC90 (Haemophilus influenzae [18]) | MIC90 (Enterobacter cloacae) | MIC90 (Salmonella sp.) | MIC50 (Morganella morganii) | MIC90 (Proteus vulgaris) | MIC90 (Shigella sp.)
0.12 µg/mL: MIC50 (Providencia rettgeri) | MIC50 (Providencia stuartii) | MIC50 (Serratia marcescens)
